ChEMBL document CHEMBL4339197, “Discovery of Imidazo[1,2-a]pyrazines and Pyrazolo[1,5-c]pyrimidines as TARP γ-8 Selective AMPAR Negative Modulators” (ACS Med Chem Lett, 2019)
Values after ≈ are worked out from the molar mass of the structure shown. Active and inactive are the calls of the source. No cut-off for these calls is given here.

Key:
[1] = target: GRIA1/CACNG8 (Homo sapiens); test: Negative allosteric modulation of recombinant human GluA1 flop isoform/TARPgamma8 expressed in HEK293 cells assessed as inhibition of glutamate-induced calcium flux at 100 uM by calcium 5/6 dye based FLIPR assay
[2] = target: Cytochrome P450 2C9 (Homo sapiens, UniProt P11712); test: Inhibition of CYP2C9 in human liver microsomes using diclofenac as substrate measured after 15 mins in presence of NADPH by LC-MS/MS analysis; format: ADME
Chain of Cytochrome P450 2C9 (P11712 whole entry): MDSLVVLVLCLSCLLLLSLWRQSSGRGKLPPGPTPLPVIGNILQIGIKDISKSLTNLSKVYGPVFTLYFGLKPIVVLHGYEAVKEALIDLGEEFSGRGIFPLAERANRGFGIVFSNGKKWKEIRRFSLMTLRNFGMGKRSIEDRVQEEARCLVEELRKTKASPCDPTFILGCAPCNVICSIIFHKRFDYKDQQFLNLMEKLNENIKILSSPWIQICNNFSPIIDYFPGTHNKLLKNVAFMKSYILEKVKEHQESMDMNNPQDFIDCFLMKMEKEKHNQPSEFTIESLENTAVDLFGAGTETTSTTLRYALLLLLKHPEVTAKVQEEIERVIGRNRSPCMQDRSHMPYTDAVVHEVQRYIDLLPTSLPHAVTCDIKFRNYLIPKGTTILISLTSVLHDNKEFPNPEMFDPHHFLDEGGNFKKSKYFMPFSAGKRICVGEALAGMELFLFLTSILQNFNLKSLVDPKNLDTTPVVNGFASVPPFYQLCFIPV

[3] = Apparent permeability across apical to basolateral side in MDCK-MDR1 cells at 5 uM measured after 60 mins by LC-MS/MS analysis; format: ADME, cell-based, Canis lupus familiaris; settings: dog
[4] = Efflux ratio of apparent permeability across basolateral to apical side over apical to basolateral side in MDCK-MDR1 cells at 5 uM measured after 60 mins by LC-MS/MS analysis; format: ADME, cell-based, Canis lupus familiaris; settings: dog
How it was run: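 Bidirectional permeability; efflux reported as the ratio of B-to-A over A-to-B apparent permeability.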

[5] = Extraction ratio in rat liver microsomes at 1 uM measured after 60 mins by LC-MS/MS analysis; format: ADME, Microsome; settings: read-out: ERH
How it was run: (§1)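 Metabolic stability in human and rat liver microsomes at 1 µM compound; reported as extraction ratio.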

[6] = Extraction ratio in human liver microsomes at 1 uM measured after 60 mins by LC-MS/MS analysis; format: ADME, Microsome; settings: read-out: ERH
How it was run: as §1

[7] = target: T1, GRIA1/CACNG2 (Homo sapiens, UniProt P42261+Q9Y698); test: Negative allosteric modulation of recombinant human GluA1 flop isoform/TARPgamma2 expressed in HEK293 cells assessed as inhibition of glutamate-induced calcium flux by calcium 5/6 dye based FLIPR assay; format: cell-based
T1 sequence (P42261 whole entry, canonical isoform): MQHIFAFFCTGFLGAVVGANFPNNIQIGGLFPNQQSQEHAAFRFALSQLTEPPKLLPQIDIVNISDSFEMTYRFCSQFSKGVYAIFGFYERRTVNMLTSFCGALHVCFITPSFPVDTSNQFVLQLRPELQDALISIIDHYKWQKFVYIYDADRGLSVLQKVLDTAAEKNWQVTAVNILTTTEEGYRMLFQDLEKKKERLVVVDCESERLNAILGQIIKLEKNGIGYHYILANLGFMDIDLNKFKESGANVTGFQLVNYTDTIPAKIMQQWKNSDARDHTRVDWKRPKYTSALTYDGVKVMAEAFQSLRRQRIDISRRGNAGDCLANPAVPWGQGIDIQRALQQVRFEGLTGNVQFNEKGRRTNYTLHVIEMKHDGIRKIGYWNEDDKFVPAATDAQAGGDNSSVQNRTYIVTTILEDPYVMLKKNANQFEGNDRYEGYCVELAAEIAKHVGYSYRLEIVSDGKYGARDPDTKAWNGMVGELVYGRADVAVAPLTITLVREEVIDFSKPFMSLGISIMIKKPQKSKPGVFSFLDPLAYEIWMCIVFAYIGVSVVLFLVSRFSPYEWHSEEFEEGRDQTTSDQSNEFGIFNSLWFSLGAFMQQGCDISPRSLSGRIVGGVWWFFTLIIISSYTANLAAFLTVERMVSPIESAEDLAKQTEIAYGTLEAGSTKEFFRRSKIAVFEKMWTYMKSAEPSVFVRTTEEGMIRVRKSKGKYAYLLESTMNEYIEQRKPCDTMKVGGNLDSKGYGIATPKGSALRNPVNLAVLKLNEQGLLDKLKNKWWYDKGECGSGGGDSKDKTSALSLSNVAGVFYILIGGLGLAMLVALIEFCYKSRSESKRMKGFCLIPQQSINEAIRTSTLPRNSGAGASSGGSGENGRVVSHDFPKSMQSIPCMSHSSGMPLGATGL
T1 sequence (Q9Y698 whole entry, canonical isoform): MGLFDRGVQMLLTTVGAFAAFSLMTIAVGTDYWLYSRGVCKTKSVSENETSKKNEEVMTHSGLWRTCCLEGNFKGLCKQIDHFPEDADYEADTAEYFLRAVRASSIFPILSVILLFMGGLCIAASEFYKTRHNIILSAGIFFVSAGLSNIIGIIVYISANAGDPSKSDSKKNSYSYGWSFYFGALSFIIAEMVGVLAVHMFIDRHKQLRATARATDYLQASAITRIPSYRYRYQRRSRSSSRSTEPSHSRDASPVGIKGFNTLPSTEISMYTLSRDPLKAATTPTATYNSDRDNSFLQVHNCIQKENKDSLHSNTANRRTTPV
How it was run: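 FLIPR Ca2+ flux assay in HEK-293 cells transiently expressing human GluA1o co-transfected with γ-2; glutamate-induced response; reported as pIC50.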

[8] = target: GRIA1/CACNG8 (Homo sapiens, UniProt P42261+Q8WXS5); test: Negative allosteric modulation of recombinant human GluA1 flop isoform/TARPgamma8 expressed in HEK293 cells assessed as inhibition of glutamate-induced calcium flux by calcium 5/6 dye based FLIPR assay; format: cell-based
Chain of GRIA1/CACNG8 (P42261 whole entry, the tested form may be a part, canonical isoform): as the sequence (P42261 whole entry, canonical isoform) above
Chain of GRIA1/CACNG8 (Q8WXS5 whole entry, the tested form may be a part, canonical isoform): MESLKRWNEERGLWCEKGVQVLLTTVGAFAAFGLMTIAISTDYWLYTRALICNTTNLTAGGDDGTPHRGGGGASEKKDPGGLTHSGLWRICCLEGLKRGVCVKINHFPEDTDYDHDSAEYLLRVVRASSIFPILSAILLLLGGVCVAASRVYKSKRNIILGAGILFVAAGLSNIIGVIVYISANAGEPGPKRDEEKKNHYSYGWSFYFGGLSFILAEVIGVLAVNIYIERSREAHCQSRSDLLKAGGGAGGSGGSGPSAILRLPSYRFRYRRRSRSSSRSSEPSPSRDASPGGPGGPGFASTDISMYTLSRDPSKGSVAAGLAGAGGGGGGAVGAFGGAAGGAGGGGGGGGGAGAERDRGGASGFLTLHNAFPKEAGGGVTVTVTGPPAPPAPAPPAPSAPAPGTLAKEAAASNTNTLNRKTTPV
How it was run: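 FLIPR assay of glutamate-induced Ca2+ flux in HEK-293 cells expressing a human GluA1o-γ-8 fusion construct. At least three assays each run in triplicate; mean pIC50 with standard deviation.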

[9] = test system: Mus musculus; test: Ex vivo receptor occupancy at TARPgamma8 in po dosed mouse assessed as plasma concentration causing 50% reduction in [3H]JNJ-56022486 receptor labeling by autoradiography; format: functional, organism-based
How it was run: (§2)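 Occupancy measured by ex vivo autoradiography with [3H]JNJ-56022486. ED50 from a Hill fit of occupancy versus dose. Brain and plasma EC50 from fitting occupancy against exposure.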

[10] = test system: Mus musculus; test: Ex vivo receptor occupancy at TARPgamma8 in po dosed mouse assessed as reduction in [3H]JNJ-56022486 receptor labeling by autoradiography; format: functional
How it was run: as §2

[11] = test system: Mus musculus; test: Anticonvulsant activity in albino CF1 mouse model of 60-Hz corneal stimulation induced kindling model assessed as decrease in seizure score at 5 mg/kg/day measured 1 hr post last dose; format: functional, organism-based
How it was run: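 Mouse corneal kindling model; once-daily oral dosing at 5 mg/kg/day for 5 days, seizure challenge 1 h after dosing. Rotarod test given immediately before challenge. Read-out is the fraction of animals protected (Racine score 3 or lower). N = 12-14 animals per cohort.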

[12] = test system: Mus musculus; test: Anticonvulsant activity in po dosed albino CF1 mouse model of 60-Hz corneal stimulation induced kindling model assessed as decrease of seizure score treated for 1 hr prior to 60-Hz corneal stimulation and measured after 1 hr
[13] = test system: Mus musculus; test: Ex vivo receptor occupancy at TARPgamma8 in mouse assessed as reduction in [3H]JNJ-56022486 receptor labeling at 10 mg/kg, po measured after 1 hr by autoradiography; format: functional
How it was run: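 Mice given a single 10 mg/kg p.o. dose and sampled over time (n = 3 per time point, ±SEM). GluA/γ-8 receptor occupancy in hippocampus measured by ex vivo autoradiography with [3H]JNJ-56022486 radiotracer. Plasma and brain exposures also measured.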

[14] = target: T2, Voltage-dependent calcium channel gamma-8 subunit (Rattus norvegicus) (UniProt Q8VHW5); test: Negative allosteric modulation of TARPgamma8 in rat hippocampal neurons assessed as inhibition of glutamate-induced current at 10 uM at -60 mV holding potential by patch-clamp electrophysiology method
T2 sequence (whole entry): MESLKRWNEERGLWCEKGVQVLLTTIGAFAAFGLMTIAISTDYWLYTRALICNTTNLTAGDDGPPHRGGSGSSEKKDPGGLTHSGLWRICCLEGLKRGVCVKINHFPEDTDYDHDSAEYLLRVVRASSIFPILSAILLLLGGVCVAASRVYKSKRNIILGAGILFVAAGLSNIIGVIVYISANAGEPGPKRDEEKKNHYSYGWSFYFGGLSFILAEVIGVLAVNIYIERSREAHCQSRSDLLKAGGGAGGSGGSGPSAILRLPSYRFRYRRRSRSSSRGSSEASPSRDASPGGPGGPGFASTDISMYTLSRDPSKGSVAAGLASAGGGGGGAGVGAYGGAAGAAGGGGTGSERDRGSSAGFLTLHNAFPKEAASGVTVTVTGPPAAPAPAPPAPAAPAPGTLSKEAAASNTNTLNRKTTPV

[15] = target: T1, GRIA1/CACNG2; test: Negative allosteric modulation of recombinant human GluA1 flop isoform/TARPgamma2 expressed in HEK293 cells assessed as inhibition of glutamate-induced calcium flux at 100 uM by calcium 5/6 dye based FLIPR assay; format: cell-based; settings: hek293, 100 µM
How it was run: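 Counterscreen of FLIPR Ca2+ flux in HEK-293 cells co-transfected with human GluA1o and γ-2, tested up to 100 µM.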

[16] = target: T2, Voltage-dependent calcium channel gamma-8 subunit (Rattus norvegicus); test: Negative allosteric modulation of TARPgamma8 in rat hippocampal neurons assessed as inhibition of glutamate-induced current at 10 uM at -60 mV holding potential measured at 5 secs interval for 50 to 60 secs by patch-clamp electrophysiology method relative to control
[17] = target: T3, Voltage-dependent calcium channel gamma-2 subunit (Rattus norvegicus, UniProt Q71RJ2); test: Negative allosteric modulation of TARPgamma2 in rat cerebellar purkinje neurons assessed as inhibition of glutamate-induced current at 10 uM at -60 mV holding potential measured at 5 secs interval for 50 to 60 secs by patch-clamp electrophysiology method
T3 sequence (Q71RJ2 whole entry): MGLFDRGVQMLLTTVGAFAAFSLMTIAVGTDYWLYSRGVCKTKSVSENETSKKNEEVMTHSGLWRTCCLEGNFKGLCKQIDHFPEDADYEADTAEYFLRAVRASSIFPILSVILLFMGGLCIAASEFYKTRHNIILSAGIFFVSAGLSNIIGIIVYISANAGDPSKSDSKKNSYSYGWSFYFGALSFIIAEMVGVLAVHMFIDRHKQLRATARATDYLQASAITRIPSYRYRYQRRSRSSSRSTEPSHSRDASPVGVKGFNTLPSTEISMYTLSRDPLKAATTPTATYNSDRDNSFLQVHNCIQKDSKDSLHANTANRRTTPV

Which IC50 ([1]; read-out: pIC50 (converted)) does the source give for `O=C1Cc2cc(-c3c(-c4ccc(F)cc4)nc4c(N5CCC(O)CC5)nccn34)ccc2N1` here?
The IC50 was 0.398 nM.

Which IC50 ([1]; read-out: pIC50 (converted)) does the source give for `CC(=O)Nc1ccc(-c2c(-c3ccc(F)cc3)nc3c(N4CCOCC4)nccn23)cc1` here?
The IC50 was over 10000 nM.

Which IC50 [2] does the source give for `Fc1ccc(-c2nc3c(N4CCOCC4)nccn3c2-c2ccc3[nH]ncc3c2)cc1` here?
Its IC50 is 500 nM.

And the IC50 ([1]; read-out: pIC50 (converted))?
Its IC50 is 0.631 nM.

What does the source list for `CC(=O)N1CCN(c2nccc3c(-c4ccc5c(c4)CC(=O)N5)c(-c4ccc(F)cc4)nn23)CC1`?
IC50 ([1]; read-out: pIC50 (converted)): 0.251 nM; Papp A→B at 1 h, 5 µM [3]: 2.1 ×10⁻⁶ cm/s; efflux ratio at 1 h, 5 µM [4]: 34; hepatic extraction ratio at 1 h, 1 µM [5]: 0.5; hepatic extraction ratio at 1 h, 1 µM [6]: 0.6

With `O=C1Cc2cc(-c3c(-c4ccc(F)cc4)nn4c(N5CCOCC5)nccc34)ccc2N1` as the compound, how does the IC50 ([1]; read-out: pIC50 (converted)) read?
Its IC50 is 0.501 nM.

With `O=C1CN(c2nccn3c(-c4ccc5c(c4)CC(=O)N5)c(-c4ccc(F)cc4)nc23)CCN1` as the compound, how does the IC50 ([1]; read-out: pIC50 (converted)) read?
The IC50 was 0.501 nM.

With `Oc1ccc(-c2c(-c3ccc(F)cc3)nc3c(N4CCOCC4)nccn23)cc1` as the compound, how does the IC50 ([1]; read-out: pIC50 (converted)) read?
The IC50 was 12.6 nM.

Which IC50 ([1]; read-out: pIC50 (converted)) does the source give for `Oc1ccc(-c2c(-c3ccc(Cl)cc3)nc3c(N4CCOCC4)nccn23)cc1` here?
The IC50 was 10 nM.

Which IC50 ([1]; read-out: IC50) does the source give for `O=C1Cc2cc(-c3c(-c4ccc(F)cc4)nc4c(N5CCC(F)CC5)nccn34)ccc2N1` here?
Its IC50 is 0.1 nM.

Which IC50 ([1]; read-out: pIC50 (converted)) does the source give for `COc1ccc(-c2c(-c3ccc(F)cc3)nc3c(N4CCOCC4)nccn23)cc1` here?
The IC50 was 501 nM.

With `Oc1ccc(-n2c(-c3ccc(F)cc3)nc3ccccc32)cc1` as the compound, how does the IC50 [7] read?
The IC50 was 1260 nM.

And the IC50 [8]?
The IC50 was 200 nM.

Which IC50 ([1]; read-out: pIC50 (converted)) does the source give for `CC(=O)N1CCN(c2nccn3c(-c4ccc5c(c4)CC(=O)N5)c(-c4ccc(F)cc4)nc23)CC1` here?
The IC50 was 0.398 nM.

Which results are given for `O=C1Cc2cc(-c3c(-c4ccc(F)cc4)nn4c(N5CCC(O)CC5)nccc34)ccc2N1`?
EC50 [9]: 0.362 µg/mL (≈ 0.816 µM); ED50 [10]: 2.9 mg/kg; Activity [11]: Active; ED50 [12]: 1.3 mg/kg; Occ [13]: > 90%

Which IC50 ([1]; read-out: pIC50 (converted)) does the source give for `O=C1CN(c2nccc3c(-c4ccc5c(c4)CC(=O)N5)c(-c4ccc(F)cc4)nn23)CCN1` here?
Its IC50 is 5.01 nM.

Which results are given for `COCCn1cc(-c2c(-c3ccc(Cl)cc3)nc3c(N4CCOCC4)nccn23)cn1`?
inhibition [14]: Dose-dependent effect; IC50 [7]: > 10000 nM; inhibition (INH) [15]: Not Active; IC50 [8]: 126 nM; inhibition [16]: 50%; inhibition (INH) [17]: Not Active

Which IC50 ([1]; read-out: pIC50 (converted)) does the source give for `O=C1Cc2cc(-c3c(-c4ccc(F)cc4)nn4c(N5CCC(F)CC5)nccc34)ccc2N1` here?
The IC50 was 5.01 nM.

And the Papp A→B at 1 h, 5 µM [3]?
The Papp A→B at 1 h, 5 µM was 1.2 ×10⁻⁶ cm/s.

What about the hepatic extraction ratio at 1 h, 1 µM [5] of the same compound?
The hepatic extraction ratio at 1 h, 1 µM was 0.6.

What about the hepatic extraction ratio at 1 h, 1 µM [6] of the same compound?
Its hepatic extraction ratio at 1 h, 1 µM is 0.6.

With `Nc1ccc(-c2c(-c3ccc(F)cc3)nc3c(N4CCOCC4)nccn23)cc1` as the compound, how does the IC50 ([1]; read-out: pIC50 (converted)) read?
The IC50 was 63.1 nM.
